pKi: −log10 of the molar value.
What was measured:
[1] = Selectivity measured as log[1/Ki(Lactobacillus casei DHFR)]-log[1/Ki(chicken liver DHFR)]
Summary of the method: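 Selectivity index calculated as log(1/Ki) for L. casei DHFR minus log(1/Ki) for chicken liver DHFR. Both Ki values came from stopped-flow 340 nm NADPH-oxidation assays, with jackknife estimation.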

Dihydrofolate reductase [2] = target: T1, Dihydrofolate reductase (Gallus gallus, UniProt P00378); test: Inhibition of chicken liver Dihydrofolate reductase (dihydrofolate reductase)
T1 sequence (P00378 whole entry): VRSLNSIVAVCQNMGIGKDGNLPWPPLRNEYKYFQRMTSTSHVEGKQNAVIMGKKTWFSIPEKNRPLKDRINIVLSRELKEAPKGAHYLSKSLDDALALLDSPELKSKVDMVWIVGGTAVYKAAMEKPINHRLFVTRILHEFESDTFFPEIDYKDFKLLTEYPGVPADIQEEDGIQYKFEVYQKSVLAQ
Summary of the method: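 Chicken liver DHFR vial (0.19 unit/mL) dissolved in 24 mL of 200 μM NADPH. Inhibitors in DMSO, final ≤0.5%. Activity with and without inhibitor read at 340 nm by stopped-flow spectrophotometry as NADPH is oxidized and dihydrofolate reduced.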

Dihydrofolate reductase [3] = target: Dihydrofolate reductase (Lactobacillus casei, UniProt P00381); test: Inhibition of Dihydrofolate reductase from Lactobacillus casei; set-up: species or system Lacticaseibacillus casei
Summary of the method: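 L. casei DHFR, from lyophilized powder, dissolved to about 0.5 unit/mL in 0.05 M Tris pH 7.20 with 50 mM mercaptoethanol and stored at −20 °C. Dihydrofolate and NADPH solutions kept at 0 °C. Inhibitors in DMSO, final ≤0.5%. Stopped-flow spectrophotometry at 340 nm followed NADPH oxidation and dihydrofolate reduction. Ki with 95% confidence limits by jackknife.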

Dihydrofolate reductase (Lactobacillus casei, UniProt P00381), sequence (P00381 whole entry): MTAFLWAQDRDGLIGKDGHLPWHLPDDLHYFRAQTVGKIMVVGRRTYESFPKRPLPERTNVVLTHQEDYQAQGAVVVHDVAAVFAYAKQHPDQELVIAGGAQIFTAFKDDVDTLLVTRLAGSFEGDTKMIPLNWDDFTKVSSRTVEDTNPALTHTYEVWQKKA

SMILES	Selectivity index [1]	pKi (Dihydrofolate reductase [2])	pKi (Dihydrofolate reductase [3])
Nc1ncc(Cc2ccccc2)c(N)n1	0.49		
COc1ccccc1Cc1cnc(N)nc1N	0.46	4.54	5.00
NC(=O)COc1ccccc1Cc1cnc(N)nc1N	-0.37	4.47	4.10
CCCCCCOc1ccccc1Cc1cnc(N)nc1N	-1.1	5.10	4.00
Nc1ncc(Cc2ccccc2Cl)c(N)n1	0.26	4.76	5.02
CCOc1ccccc1Cc1cnc(N)nc1N	0.09		4.70
COc1cccc(Cc2cnc(N)nc2N)c1	1.48		
Nc1ncc(Cc2ccccc2O)c(N)n1	-0.09	4.05	3.96
COCc1ccccc1Cc1cnc(N)nc1N	0.15	4.40	4.55
Nc1ncc(Cc2ccccc2I)c(N)n1	-0.12	5.06	4.94
C=CCOc1ccccc1Cc1cnc(N)nc1N	0.2	4.67	4.87
Nc1ncc(Cc2ccccc2OCc2ccccc2)c(N)n1	-0.3	5.04	4.74
CCCCOc1ccccc1Cc1cnc(N)nc1N	-0.61		4.45
CS(=O)(=O)Oc1ccccc1Cc1cnc(N)nc1N	-0.57	4.64	4.07
Nc1ncc(Cc2ccccc2Br)c(N)n1	0.09	4.91	5.00
Nc1ncc(Cc2ccccc2F)c(N)n1	0.66	4.36	5.02
Cc1ccccc1Cc1cnc(N)nc1N	0.49		5.02

— ChEMBL document CHEMBL1131154, “Quantitative structure-activity relationships of 2, 4-diamino-5-(2-X-benzyl)pyrimidines versus bacterial and avian dihydrofolate reductase” (J Med Chem, 1998)
